Data on five compounds can be found in PMC9050788 (European Journal of Drug Metabolism and Pharmacokinetics, 2022).

Series [1] can be described thus: Phase I DDI study of abrocitinib with fluvoxamine. Format: in vivo, human.
Series [2] can be described thus: Phase I DDI study of abrocitinib with fluconazole. Format: in vivo, human.
Series [3] in a line: Phase I DDI study of abrocitinib with rifampin. Format: in vivo, human.
The nature of series [4]: Phase I DDI study of abrocitinib with probenecid. Format: in vivo, human.
Another series can be described thus: Single vs multiple-dose. Format: in vivo, human. As to conditions: for Mean (SD) plasma concentration: abrocitinib 200 mg once daily; for Contribution to the total active moiety (unbound, adjusted for relative potencies): at steady state with 200 mg QD dosing.
A short description of series [5]: Safety across the three phase I DDI studies. Format: in vivo, human. The settings on record: all three studies, healthy volunteers. In a few lines: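 Safety population comprised all subjects receiving at least one dose of study medication. Adverse events were summarised descriptively.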
For series [6], the system named is cytochrome P450 (CYP) 2C19. As to conditions: CYP2C19; data on file; cited from earlier work.
Another series concerns CYP2C9. As to conditions: data on file; cited from earlier work.
The test system of a further series is CYP3A4. The settings on record: data on file; cited from earlier work.
The test system of another series is CYP2B6. As to conditions: data on file; cited from earlier work.
For series [7] the following is noted: cited from earlier work.
For series [8] the following is noted: after a single oral dose of abrocitinib; ref data on file; cited from earlier work.
Series [9] deals with organic anion transporter 3 (OAT3). As to conditions: in vitro transporter profiling; ref data on file; cited from earlier work.
For series [10] the following is noted: population analyses; ref data on file; cited from earlier work.
For series [11] the following is noted: plasma protein binding; ref data on file; cited from earlier work.
The mark [12] stands for this setting: Abrocitinib 100 mg single dose (n = 12), fluvoxamine study.
Setting [13] is: Abrocitinib 100 mg single dose + fluvoxamine 50 mg QD (n = 12).
Where [14] appears, read: with fluvoxamine vs abrocitinib alone, active moiety unbound.
Where [15] appears, read: Abrocitinib 100 mg single dose (n = 12), fluconazole study.
Where [16] appears, read: Abrocitinib 100 mg single dose + fluconazole 200 mg QD (n = 12).
Where [17] appears, read: with fluconazole vs abrocitinib alone, active moiety unbound.
[18] abbreviates: Abrocitinib 100 mg single dose (n = 12), rifampin study.
The mark [19] stands for this setting: Abrocitinib 200 mg single dose + Rifampin 600 mg QD (n = 12).
[20] abbreviates: with rifampin vs abrocitinib alone, active moiety unbound.
The mark [21] stands for this setting: Abrocitinib 100 mg single dose (n = 12), probenecid study.
The mark [22] stands for this setting: Abrocitinib 200 mg single dose + Probenecid 1000 mg BID (n = 12).
Setting [23] is: with probenecid vs abrocitinib alone, active moiety unbound.
[24] abbreviates: Probenecid 1000 mg BID (n = 12).

Entries after “also recorded” stand apart in the source; their conditions may differ. Where only a bound is given, the exact number is not on record here.

In the case of `CCCS(=O)(=O)N[C@H]1C[C@@H](N(C)c2ncnc3[nH]ccc23)C1` [Abrocitinib, N-{cis-3-[Methyl(7H-pyrrolo[2,3-d]pyrimidin-4-yl)amino]cyclobutyl}propane-1-sulfo namide], the “Subjects with TEAEs” value is given as 3 (25.0) n (%) in series [1] (setting [12]); 6 (50.0) n (%) in series [1] (setting [13]); 2 (16.7) n (%) in series [2] (setting [15]); 7 (58.3) n (%) in series [2] (setting [16]); 2 (16.7) n (%) in series [3] (setting [18]); 4 (33.3) n (%) in [3] (setting [19]). Moreover, the figures for the “Subjects with TEAEs” value in [4] (setting [21]) and in series [4] (setting [22]) were 6 (50.0) n (%) and 5 (41.7) n (%), respectively. Also, the “Subjects with TRAEs” value in series [1] (setting [12]) is 3 (25.0) n (%); in series [1] (setting [13]), 3 (25.0) n (%); in series [2] (setting [15]) it was 2 (16.7) n (%); in series [2] (setting [16]), 6 (50.0) n (%); in [3] (setting [18]) it was 2 (16.7) n (%); in series [3] (setting [19]) it was 4 (33.3) n (%). Besides, the “Subjects with TRAEs” value in series [4] (setting [21]) is 2 (16.7) n (%); in series [4] (setting [22]), 4 (33.3) n (%). Moreover, the “Increase in AUCinf” value in series [1] (setting [14]) is given as 2.8 fold; in series [2] (setting [17]), 4.8 fold. Besides, the “Increase in Cmax” value in series [1] (setting [14]) worked out at 1.8 fold; in [2] (setting [17]) it was 1.9 fold; in [4] (setting [23]), 1.2 fold. Besides, the “Decrease in AUCinf” value in series [3] (setting [20]) is 87.6%. Besides, the “Decrease in Cmax” value in series [3] (setting [20]) came out at 79.1%. Moreover, the “Mean (SD) plasma concentration” value in the series “Single vs multiple-dose” (before dosing on Day 2) is given as 9.16 (7.96) ng/mL; in the series “Single vs multiple-dose” (before dosing on Day 3) it was 15.01 (21.38) ng/mL; in “Single vs multiple-dose” (before dosing on Day 4), 14.95 (15.88) ng/mL. This compound yielded a concentration at 24 h in the series “Single vs multiple-dose” (human, plasma, oral, 200 mg) of 11.3 ng/mL. The “Time to steady-state plasma concentrations” value in “Single vs multiple-dose” (once-daily administration, achieved by Day 3 of dosing) is reported as at most 48 h. The “Serious or severe adverse events” value in series [5] is reported as “No serious or severe adverse events”. The “Contribution to abrocitinib metabolism” value was 53% in series [6], 30% with CYP2C9, 11% in the series on CYP3A4 and 6% in the series on CYP2B6. Further, the “Parent drug excreted unchanged in the urine” value in series [7] is 1.0–4.4%. The “Share of circulating species” value in series [8] is reported as 26%. In series [9], the “Substrate of OAT3” value is listed as “not a substrate”. Also, in series [10], the “Sex-related differences in pharmacokinetics” value is reported as “no sex-related differences”.

On to `CN(c1ncnc2[nH]ccc12)[C@H]1C[C@@H](NS(=O)(=O)CCCO)C1` [M1], for which the “Increase in Cmax” value in series [4] (setting [23]) turned out to be 1.4 fold. Also, the “Contribution to the total active moiety (unbound, adjusted for relative potencies)” value in the series “Single vs multiple-dose” was ~ 10%. The “Fraction unbound in plasma (fu)” value in series [11] is 0.63. Moreover, the “Share of circulating species” value in [8] is listed as 11%. For the same compound, in series [9], the “Substrate of OAT3” value was “substrates; also recorded: in part a substrate”.

In the case of `CC(O)CS(=O)(=O)N[C@H]1C[C@@H](N(C)c2ncnc3[nH]ccc23)C1` (stereo partly shown) [M2], in series [4] (setting [23]), the “Increase in AUCinf” value came out at 2.2 fold and the “Increase in Cmax” value is reported as 1.3 fold. In “Single vs multiple-dose”, the “Contribution to the total active moiety (unbound, adjusted for relative potencies)” value is ~ 30%. The “Fraction unbound in plasma (fu)” value in series [11] is given as 0.71. The “Share of circulating species” value in series [8] was 12%. Also, the “Substrate of OAT3” value in series [9] was “substrates; also recorded: in part a substrate”.

Consider `CCCN(CCC)S(=O)(=O)c1ccc(C(=O)O)cc1` [Probenecid, reference compound], for which, in series [4] (setting [24]), the “Subjects with TEAEs” value was 2 (16.7) n (%) and the “Subjects with TRAEs” value was 2 (16.7) n (%).

On to `CO[C@H]1/C=C/O[C@@]2(C)Oc3c(C)c(O)c4c(O)c(c(/C=N/N5CCN(C)CC5)c(O)c4c3C2=O)NC(=O)/C(C)=C\C=C\[C@H](C)[C@H](O)[C@@H](C)[C@@H](O)[C@@H](C)[C@H](OC(C)=O)[C@@H]1C` [Rifampin, reference compound], for which, in series [3] (Rifampin 600 mg QD (n = 12)), the “Subjects with TEAEs” value is on record as 10 (83.3) n (%) and the “Subjects with TRAEs” value is given as 10 (83.3) n (%).
